# From ChEMBL document CHEMBL3525963, “Tissue distribution and elimination of [14C]apixaban in rats” (Drug Metab Dispos, 2011)
# Assays:
# Set-up in all cases: dose 5 mg/kg, dosed compound name [14C]-apixaban, route oral
# Conditions in all cases: in vivo
# Spleen = assay: Biodistribution in pregnant Sprague-Dawley rat spleen at 5 mg/kg, po administered as single dose measured after 0.5 hrs; assay type: ADME, organism-based
# Rattus norvegicus [1] = assay: Biodistribution in pregnant Sprague-Dawley rat kidney cortex at 5 mg/kg, po administered as single dose measured after 24 hrs; assay type: ADME, organism-based
# Muscle tissue [2] = assay: Biodistribution in male Sprague-Dawley rat muscle at 5 mg/kg, po administered as single dose measured after 4 hrs; assay type: ADME, organism-based
# Procedure, shortened: (§1)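 [14C]apixaban (1.0 mg/mL, 20 μCi/mL) in 0.5% Tween 80 in Labrafil, given by oral gavage at 100 μCi/kg to male rats (225-252 g) fasted overnight through 4 h post-dose. One rat per time point. Carcasses frozen in hexane/dry ice and cut into 40 µm sagittal sections. QWBA read on phosphor plates against [14C]glucose standards, reported as µg eq/g. LLOQ 0.037 µg eq/g.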
# Rattus norvegicus [3] = assay: Biodistribution in pregnant Sprague-Dawley rat amnion at 5 mg/kg, po administered as single dose measured after 1 hr; assay type: ADME, organism-based
# Heart [4] = assay: Biodistribution in pregnant Sprague-Dawley rat heart at 5 mg/kg, po administered as single dose measured after 48 hrs; assay type: ADME, organism-based
# Procedure, shortened: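 Fasted pregnant SD rats (n=6, 270-319 g) each received one oral gavage dose of [14C]apixaban, 5 mg/kg (100 μCi/kg), in 0.5% Tween 80/Labrafil. One rat was killed at each of 0.5, 1, 4, 8, 24 and 48 h. Carcasses were frozen in hexane/dry ice, cut into 40 µm sagittal sections, exposed to phosphor plates and quantified against [14C]glucose standards as µg eq/g. LLOQ was 0.037 µg eq/g.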
# Muscle tissue [5] = assay: Biodistribution in male Sprague-Dawley rat muscle at 5 mg/kg, po administered as single dose measured after 0.5 hrs; assay type: ADME, organism-based; procedure, shortened: as §1
# Blood [6] = assay: Biodistribution in male Sprague-Dawley rat blood at 5 mg/kg, po administered as single dose measured after 1 hr; assay type: ADME, organism-based
# Procedure, shortened: (§2)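 [¹⁴C]Apixaban given by oral gavage at 5 mg/kg (100 μCi/kg) in 0.5% Tween 80 in Labrafil (1.0 mg/mL dosing solution) to rats fasted overnight through 4 h post-dose. One rat per time point; carcass frozen in hexane/dry ice. Quantitative whole-body autoradiography used 40 µm sagittal sections and a phosphor imaging plate calibrated with [¹⁴C]glucose standards (0.001–6.5 μCi/g). Read-out in µg eq apixaban/g; LLOQ 0.037 μg eq/g.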
# Pancreas = assay: Biodistribution in female Sprague-Dawley rat pancreas at 5 mg/kg, po administered as single dose measured after 72 hrs; assay type: ADME, organism-based
# Procedure, shortened: (§3)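 Quantitative whole-body autoradiography was run after a single 5 mg/kg (100 μCi/kg) oral gavage to fasted female or pregnant SD rats, one rat per time point. Carcasses were frozen in hexane/dry ice, and 40 µm sagittal sections were dried at −20°C for at least 48 h. Sections were exposed to a phosphor plate alongside [14C]glucose standards (0.001–6.5 µCi/g). Results are µg eq/g, with LLOQ 0.037 µg eq/g.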
# Rattus norvegicus [7] = assay: Biodistribution in female Sprague-Dawley rat brown fat at 5 mg/kg, po administered as single dose measured after 72 hrs; assay type: ADME, organism-based, Brown adipose tissue; procedure, shortened: as §3
# Harderian gland [8] = assay: Biodistribution in pregnant Sprague-Dawley rat harderian gland at 5 mg/kg, po administered as single dose measured after 0.5 hrs; assay type: ADME, organism-based
# Harderian gland [9] = assay: Biodistribution in female Sprague-Dawley rat harderian gland at 5 mg/kg, po administered as single dose measured after 1 hr; assay type: ADME, organism-based; procedure, shortened: as §2
# Rattus norvegicus [10] = assay: Biodistribution in female Sprague-Dawley rat salivary gland at 5 mg/kg, po administered as single dose measured after 4 hrs; assay type: ADME, organism-based
# Procedure, shortened: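 [14C]apixaban (20 μCi/mL in dosing solution) in 0.5% Tween 80 in Labrafil given by oral gavage to fasted female rats, 206-213 g, at 100 μCi/kg. One rat per time point was euthanized and snap-frozen. Sagittal 40 µm whole-body sections were read by QWBA phosphor imaging against [14C]glucose standards. Results are in µg eq apixaban/g, with LLOQ 0.037 μg eq/g.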
# Heart [11] = assay: Biodistribution in female Sprague-Dawley rat heart at 5 mg/kg, po administered as single dose measured after 24 hrs; assay type: ADME, organism-based; procedure, shortened: as §3
# Rattus norvegicus [12] = assay: Biodistribution in fetal brain of pregnant Sprague-Dawley rat at 5 mg/kg, po administered as single dose measured after 0.5 hrs; assay type: ADME, organism-based
# Procedure, shortened: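 Pregnant SD rats received a single oral gavage of [14C]apixaban at 5 mg/kg (100 μCi/kg; 1.0 mg/mL, 20 μCi/mL in 0.5% Tween 80/Labrafil) after fasting, one dam per time point. Frozen carcasses were cut into 40 µm sagittal sections and read by phosphor-imaging QWBA against [14C]glucose standards. Fetal tissue radioactivity is reported as µg eq/g, with LLOQ 0.037 µg eq/g.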
# Heart [13] = assay: Biodistribution in female Sprague-Dawley rat heart at 5 mg/kg, po administered as single dose measured after 8 hrs; assay type: ADME, organism-based; procedure, shortened: as §3
# Harderian gland [14] = assay: Biodistribution in male Sprague-Dawley rat harderian gland at 5 mg/kg, po administered as single dose measured after 24 hrs; assay type: ADME, organism-based
# Procedure, shortened: (§4)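 Fasted male SD rats (225-252 g) each received one oral gavage dose of [14C]apixaban, 5 mg/kg (100 μCi/kg), in 0.5% Tween 80/Labrafil vehicle. One rat was killed per time point, from 0.5 to 168 h. Frozen carcasses were cut into 40 µm sagittal whole-body sections and read by QWBA phosphor imaging against [14C]glucose calibrants. Results are in µg apixaban eq/g; BLQ <0.037 µg eq/g.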
# Rattus norvegicus [15] = assay: Biodistribution in pregnant Sprague-Dawley rat placenta at 5 mg/kg, po administered as single dose measured after 4 hrs; assay type: ADME, organism-based
# Adrenal gland = assay: Biodistribution in male Sprague-Dawley rat adrenal gland at 5 mg/kg, po administered as single dose measured after 8 hrs; assay type: ADME, organism-based; procedure, shortened: as §2
# Rattus norvegicus [16] = assay: Biodistribution in male Sprague-Dawley rat salivary gland at 5 mg/kg, po administered as single dose measured after 72 hrs; assay type: ADME, organism-based; procedure, shortened: as §4
# Liver = assay: Biodistribution in female Sprague-Dawley rat liver at 5 mg/kg, po administered as single dose measured after 24 hrs; assay type: ADME, organism-based; procedure, shortened: as §2
# Thymus = assay: Biodistribution in male Sprague-Dawley rat thymus at 5 mg/kg, po administered as single dose measured after 0.5 hrs; assay type: ADME, organism-based; procedure, shortened: as §1
# Heart [17] = assay: Biodistribution in female Sprague-Dawley rat heart at 5 mg/kg, po administered as single dose measured after 4 hrs; assay type: ADME, organism-based; procedure, shortened: as §2
# Lung = assay: Biodistribution in female Sprague-Dawley rat lung at 5 mg/kg, po administered as single dose measured after 8 hrs; assay type: ADME, organism-based; procedure, shortened: as §2
# [18] = Drug level in lactating Sprague-Dawley rat milk at 5 mg/kg, po administered as single dose after 0.5 hrs; assay type: ADME, organism-based
# Harderian gland [19] = assay: Biodistribution in male Sprague-Dawley rat harderian gland at 5 mg/kg, po administered as single dose measured after 8 hrs; assay type: ADME, organism-based; procedure, shortened: as §2
# Blood [20] = assay: Cmax in pregnant Sprague-Dawley rat blood at 5 mg/kg, po administered as single dose; assay type: ADME, organism-based
# Procedure, shortened: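 Fasted male, female or pregnant SD rats received a single oral gavage of 5 mg/kg (100 μCi/kg) in 0.5% Tween 80/Labrafil. One rat was killed per time point, up to 168 h (48 h for pregnant). Blood was collected into K3EDTA. Blood radioactivity came from autoradiogram or LSC data, and Cmax was taken from the concentration-time profile.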
smiles,measurement,setting,value
COc1ccc(-n2nc(C(N)=O)c3c2C(=O)N(c2ccc(N4CCCC[14C]4=O)cc2)CC3)cc1,Radiolabel recovery,Spleen,0.46 ugequiv/g
same,Radiolabel recovery,Rattus norvegicus [1],0.05 ugequiv/g
same,Radiolabel recovery,Muscle tissue [2],0.27 ugequiv/g
same,Radiolabel recovery,Rattus norvegicus [3],2.12 ugequiv/g
same,Radiolabel recovery,Heart [4],Not detected assumed BLQ
same,Radiolabel recovery,Muscle tissue [5],0.2 ugequiv/g
same,Radiolabel recovery,Blood [6],1.18 ugequiv/g
same,Radiolabel recovery,Pancreas,Not sampled as not visualised in autoradiograph
same,Radiolabel recovery,Rattus norvegicus [7],Not detected assumed BLQ
same,Radiolabel recovery,Harderian gland [8],1 ugequiv/g
same,Radiolabel recovery,Harderian gland [9],0.64 ugequiv/g
same,Radiolabel recovery,Rattus norvegicus [10],0.44 ugequiv/g
same,Radiolabel recovery,Heart [11],Not detected assumed BLQ
same,Radiolabel recovery,Rattus norvegicus [12],< 0.037 ugequiv/g
same,Radiolabel recovery,Heart [13],0.11 ugequiv/g
same,Radiolabel recovery,Harderian gland [14],Not detected assumed BLQ
same,Radiolabel recovery,Rattus norvegicus [15],1.06 ugequiv/g
same,Radiolabel recovery,Adrenal gland,0.17 ugequiv/g
same,Radiolabel recovery,Rattus norvegicus [16],Not detected assumed BLQ
same,Radiolabel recovery,Liver,< 0.037 ugequiv/g
same,Radiolabel recovery,Thymus,0.16 ugequiv/g
same,Radiolabel recovery,Heart [17],0.51 ugequiv/g
same,Radiolabel recovery,Lung,0.2 ugequiv/g
same,Radiolabel recovery,[18],2.75 µg/mL
same,Radiolabel recovery,Harderian gland [19],0.12 ugequiv/g
same,Cmax,Blood [20],1440 ngequiv/g
